Most compounds without a hit are left out; they make up all but 3.9% or so of the library.
HCV core dimer – inhibitors of HCV core protein dimerization, primary screen, biochemical, TR-FRET, high-throughput | TR-FRET GST/Flag-core106 dimerization, 1536-well | inhibition, % at 5 µM | 300,000 compounds, 0.33% hits | AID 1899, 2009;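 active means inhibition above the mean of all tested compounds plus 3 SD, set per screening campaign, cut at about 45% in these data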
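Assay system: Tagged HCV core106 pair (GST and Flag) | Buffer or medium: KF-containing HEPES buffer, pH 7.45, DTT, CHAPS, BSA | Also added: Eu donor and XL665 acceptor anti-tag antibodies | Dosing: One concentration, 5 µM, in 0.5% DMSO | Timing: 4 h at 22.5 °C | Technique: TR-FRET 671 and 617 nm emission | Repeats: Singlicate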
HCV NS3 hel inh – inhibitors of HCV NS3 helicase, primary screen, biochemical, Cy5 molecular beacon fluorescence | inhibition, % at 10.9 µM | 290,000 compounds, 0.56% hits | Hepatitis C virus NS3 helicase | NS3 helicase DNA unwinding;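 active means inhibition above the mean of all tested compounds plus 3 SD, set per campaign, cut at about 35% in these data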;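 further: 0% = DMSO wells and 100% = thioflavine S control wells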
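Compound dosing – single dose, 10.9 µM nominal final, DMSO 0.8% final · System – NS3 helicase fragment of HCV · Buffer or medium – MOPS pH 6.5, MgCl2, DTT, Tween20, BSA · Signal – Cy5 beacon fluorescence read at start and 1 h · Also added – annealed dual-labelled DNA beacon duplex, ATP-started · Schedule – 1 h at 25 °C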
FID counter – compounds displacing fluorescent DNA intercalator, primary screen, artefact control for HCV NS3 helicase inhibitor project, biochemical, FID fluorescence | inhibition, % at 7.9 µM | DNA fluorescent intercalator displacement | 290,000 compounds, 0.17% hits | AID 1845, 2009; in the data active means inhibition above about 37%;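 further: 0% = vehicle and 100% = reference compound; higher means more ethidium bromide displaced from hairpin DNA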
HSF1 inhib – HSF1 inhibitors in luciferase reporter cells, primary screen, cell-based, NIH3T3, luminescence | 300,000 compounds, 0.77% hits | activity change, negative = inhibition, % at 7.5 µM (by protocol) | NIH3T3-HGL HSE-luciferase, MG132-induced, luminescence 8 h; hits give low values;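 active means more than half of replicate wells show activity change below -50%, luminescence cut by over half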;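 further: luciferase reports HSF-1 transcriptional activity via heat shock element; 0% = median of DMSO wells and -100% = zero luminescence signal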
HSF1 activator – HSF-1 activators, primary screen, NIH3T3-HGL cells, MG132 stress, luminescence, single point | 300,000 compounds, 1.7% hits | NIH3T3-HGL HSF-1 luciferase reporter, 8 h; 100% = twice DMSO control signal | activation, % at 9 µM;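 active means mean replicate activation of at least 50% with a set share of replicates each reaching 50%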;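 further: 0% = median of the neutral control wells and 100% = twice that signal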
HSP90 refold inh – HSP90 inhibitors, primary screen, cell lysate, luminescence; Heat shock protein HSP 90 (rabbit reticulocyte lysate; luciferase refolding); Rabbit reticulocyte lysate, luciferase refolding luminescence, 3 h; inhibition, % at 5.6 µM; 290,000 compounds, 0.91% hits; AID 1789, 2009;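 active means inhibition above the screen-wide mean plus 3 SD, computed separately per campaign, cut at about 16% in these data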;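 further: 0% = DMSO wells and 100% = 60 µM geldanamycin wells; inhibitors lower the luminescence because luciferase stays unfolded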
An asterisk follows results filed as active; x = no result given.

SMILES | HCV core dimer | HCV NS3 hel inh | FID counter | HSF1 inhib | HSF1 activator | HSP90 refold inh
Cc1ccc(-c2nc3ncccc3o2)cc1NC(=O)c1ccc([N+](=O)[O-])o1 | -5 | -1 | -7 | 91 | 139* | 2
O=C(CBr)c1ccc([N+](=O)[O-])c(CS(=O)(=O)c2ccc(Cl)cc2)c1 | -5 | 13 | 11 | 53 | 60* | 8
CC1CCN(CC(=O)c2cccs2)CC1 | -4 | 6 | -2 | -62* | -66 | -1
Cc1cc(C)cc(N2Cc3ccccc3C2)c1 | 62* | 6 | -7 | -10 | -28 | 2
Cc1ccc(S(=O)(=O)NCCc2nc3ccccc3[nH]2)cc1 | -10 | 2 | -4 | -3 | -5 | -1
C=CCOCCN(CCOCC=C)C1=NS(=O)(=O)c2ccccc21 | -5 | -5 | -3 | -92* | -94 | -3
COc1ccc(C2OC3=C(Nc4cc(C)c(C)cc4N3)C2=O)cc1 (centres undefined) | -5 | -7 | -14 | 4 | 30 | -3
CC(=O)Nc1cccc(NC(=O)CSc2nc(=O)n(CCCN3CCOCC3)c3c2CCC3)c1 | 4 | x | x | -6 | 12 | x
O=C(Cn1cc(C(=O)C(F)(F)F)c2ccccc21)Nc1ccccc1F | 1 | -16 | 0 | 1 | -10 | 3
Cc1ccc(S(=O)(=O)N2CCCCC2)cc1C(=O)NCC1CCCO1 (centres undefined) | 4 | 2 | -10 | 4 | 10 | -4
CC1=C(C(=O)OCC(Br)(Br)Br)C(c2cccc([N+](=O)[O-])c2)NC(=O)N1CCCC(=O)O (centres undefined) | 1 | x | x | 3 | -11 | x
COc1ccc(S(=O)(=O)N2CCN(Cc3ccc(Cl)cc3)CC2)cc1 | 6 | 2 | 2 | -1 | 0 | 3
C/C(=N\Nc1nc(-c2ccccc2)cs1)c1cccs1 | 29 | 10 | -4 | -70* | -75 | 11
CCCCCCCNC(=O)c1cc(-c2ccncc2)nc2ccccc12 | 3 | -11 | -28 | 43 | 68* | 1
CC(C)CC(C(=O)Nc1ccc2c(c1)OCCO2)N1C(=O)c2ccccc2C1=O (centres undefined) | 2 | -10 | -3 | x | x | 0
Cc1sc(NC(=O)c2ccccc2)c(C#N)c1-c1ccccc1 | 2 | 13 | -5 | 33 | 57* | -1
O=C(/C=C\c1ccc2c(c1)OCO2)Nc1nnc(SCC(=O)OCc2ccccc2)s1 | 16 | 17 | -5 | -7 | -17 | -3
COC(=O)[C@H](Cc1ccccc1)NC(=O)NCCC1=CCCCC1 | 1 | -1 | -16 | 3 | 11 | 2
CCOC(=O)c1cnn(-c2ccccc2)c1-n1cccc1 | -7 | 5 | -5 | -74* | -77 | 3
O=C1NC(=Nc2ccc3ccccc3c2)S/C1=C/c1ccco1 | 43 | 28 | -6 | -3 | 3 | 6
c1ccc2c3c([nH]c2c1)CCNC3 | 5 | -23 | 2 | 79 | 162* | -2
CC(=O)NCCCOc1ccc([N+](=O)[O-])cc1Cl | -11 | -5 | -2 | 10 | 56* | -1
COc1cn(-c2ccccc2)nc1C(=O)NCc1ccc(C)cc1 | 3 | 3 | -22 | 8 | 12 | 2
CC1(C)CC(=O)C2=C(C1)OC(N)=C(C#N)C2c1ccccc1 (centres undefined) | 2 | 0 | -4 | -54* | -61 | -2
O=C(O)CCC(=O)Nc1ccccc1C(=O)N1CCN(c2ccc(Cl)cc2)CC1 | 3 | 6 | -28 | 0 | 2 | -3
SMILES | HCV core dimer | HCV NS3 hel inh | FID counter | HSF1 inhib | HSF1 activator | HSP90 refold inh
CCN(CC)CCCNC(=O)CSc1c2c(nc3cc(Cl)ccc13)CCCC2 | -1 | -30 | 8 | 154 | 202* | -2
Cn1cc(CNC(=O)c2sc3cccc(Cl)c3c2Cl)cn1 | -2 | -8 | -13 | 57 | 90* | 2
CC(C)c1ccc(C2NC(=O)c3ccccc3O2)cc1 (centres undefined) | -3 | 4 | -23 | 35 | 71* | -2
CCOc1ccc(-n2nc3c(=O)n(CCN4CCCCC4)nc(C)c3c2C)cc1 | -6 | -6 | -2 | -5 | 4 | 1
N#Cc1ccc(CSc2nnc(NC(=O)C3CC(=O)N(c4ccc5c(c4)OCCO5)C3)s2)cc1 (centres undefined) | 64* | 25 | -31 | -4 | -6 | 2
O=C(COC(=O)CCc1c[nH]c2ccccc12)NCc1ccc(Cl)cc1 | 4 | -6 | -14 | -16 | -4 | -5
CC(/C=C/C(=O)c1ccc(C)cc1)=C\c1ccccc1 | 8 | -2 | -3 | 9 | 15 | 2
CCn1ccnc1CNC(=O)c1ccc2oc(CCCc3ccccc3)nc2c1 | 1 | -63 | 11 | 2 | 4 | -2
CC(=O)NCCc1nc2ccccc2n1CCOc1ccccc1 | 2 | -3 | -8 | 2 | -1 | 1
CNS(=O)(=O)c1cccc(C(=O)OCc2csc(-c3ccccc3)n2)c1 | -2 | -5 | -12 | 34 | 67* | 0
COc1cc(/C=C2\SC(c3ccc(C)cc3)=NC2=O)cc(OC)c1O | -40 | -5 | -10 | -3 | 5 | -2
Cc1cccc(NC(=S)N2CCN(c3ccccc3)CC2)c1 | -1 | -12 | -7 | -2 | 2 | 0
c1ccc(CN2CCOCC2)cc1 | -7 | -1 | -1 | 1 | 7 | 5
Cc1cccc(N2CCN(C(=O)C3CCN(S(=O)(=O)c4cccnc4)CC3)CC2)c1C | 6 | -11 | -40 | -2 | 4 | 0
Cc1ccc(C(=O)n2cnnc2N)cc1C | 8 | 2 | -5 | -9 | -1 | -2
Brc1cnc2nc(SC/C=C/c3ccccc3)[nH]c2c1 | 4 | -2 | -1 | 50 | 62* | 4
COC(=O)c1ccccc1NC(=O)c1cc(-c2ccc(C)cc2)on1 | 1 | 10 | 0 | 0 | -9 | 2
Cc1ccc(Nc2nc(-c3ccccc3)c(CC(=O)O)s2)cc1 | 3 | 6 | -4 | 36 | 63* | -2
CC(C)c1onc(C(=O)NCCc2ccccc2)c1[N+](=O)[O-] | 8 | 2 | 1 | 11 | 61* | 4
N#CC1=C(N)OC2=C(CC/C2=C\c2ccccc2)C1c1ccccc1 (centres undefined) | 55* | 30 | -27 | 15 | 9 | 2
CCCNC(=O)Cn1c(=O)/c(=C\c2ccc(-c3ccc([N+](=O)[O-])cc3)o2)s/c1=C\C(=O)C(C)(C)C | 13 | 10 | -5 | -8 | -1 | -1
O=C(Oc1ccc(-c2cnc3ccccc3n2)cc1)c1cc([N+](=O)[O-])ccc1Cl | -1 | -5 | 0 | 47 | 80* | -2

Assay outcomes (PubChem BioAssay)
